Data reported in ChEMBL document CHEMBL1148345, “Hydrophobic acetal and ketal derivatives of mannopeptimycin-alpha and desmethylhexahydromannopeptimycin-alpha: semisynthetic glycopeptides with potent activity against Gram-positive bacteria” (2004).
≈ marks a conversion by molar mass, not a printed value.

How the values were obtained:
Assay type in all cases: functional
Staphylococcus [1] = assay: In vitro minimum inhibitory concentration against Staphylococcus species; Range is 0.5-1 ug/mL
Enterococcus [2] = assay: In vitro minimum inhibitory concentration against Enterococcus species (in vitro); Range is 1-2 ug/mL
Streptococcus [3] = assay: In vitro minimum inhibitory concentration against Streptococcus species
Enterococcus [4] = assay: In vitro minimum inhibitory concentration against Enterococcus species; Range is 1-2 ug/mL
Enterococcus faecalis = assay: Effective dose of compound against Enterococcus faecalis (GC 6189) in mice
How it was run: (§1)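 Murine protection models against S. aureus Smith (GC 4543) and E. faecalis (GC 6189). Compounds dosed in D5W (5% dextrose in water); vancomycin dosed in saline. Five dosages, five mice per dosage level. ED50 in mg/kg reported as the pooled mean from at least three separate tests.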

Staphylococcus [5] = assay: In vitro minimum inhibitory concentration against Staphylococcus species
Streptococcus [6] = assay: In vitro minimum inhibitory concentration against Streptococcus species; Range is 0.06-0.25 ug/mL
Staphylococcus aureus = assay: Effective dose of compound against […] Smith (GC 4543) in mice; how it was run: as §1
Enterococcus [7] = assay: In vitro minimum inhibitory concentration against Enterococcus species; Range is 0.5-1 ug/mL
Staphylococcus [8] = assay: In vitro minimum inhibitory concentration against Staphylococcus species; Range is 0.25-1 ug/mL
Staphylococcus [9] = assay: In vitro minimum inhibitory concentration against Staphylococcus species; Range is 0.06-0.12 ug/mL
Streptococcus [10] = assay: In vitro minimum inhibitory concentration against Streptococcus species; Range is 0.06-0.12 ug/mL
Enterococcus [11] = assay: In vitro minimum inhibitory concentration against Enterococcus species; Range is 0.12-0.25 ug/mL
Enterococcus [12] = assay: In vitro minimum inhibitory concentration against Enterococcus species; Range is 0.5-2 ug/mL
Enterococcus [13] = assay: In vitro minimum inhibitory concentration against Enterococcus species; Range is 2-4 ug/mL
Staphylococcus [14] = assay: In vitro minimum inhibitory concentration against Staphylococcus species; Range is 0.5-2 ug/mL
Streptococcus [15] = assay: In vitro minimum inhibitory concentration against Streptococcus species; Range is 0.12-0.25 ug/mL
Enterococcus [16] = assay: In vitro minimum inhibitory concentration against Enterococcus species
Staphylococcus [17] = assay: In vitro minimum inhibitory concentration against Staphylococcus species; Range is 1-4 ug/mL
Streptococcus [18] = assay: In vitro minimum inhibitory concentration against Streptococcus species; Range is 0.12-1 ug/mL
Enterococcus [19] = assay: In vitro minimum inhibitory concentration against Enterococcus species; Range is 4-8 ug/mL
Staphylococcus [20] = assay: In vitro minimum inhibitory concentration against Staphylococcus species; Range is 1-2 ug/mL
Enterococcus [21] = assay: In vitro minimum inhibitory concentration against Enterococcus species; Range is 0.5-4 ug/mL
Streptococcus [22] = assay: In vitro minimum inhibitory concentration against Streptococcus species; Range is 0.12-0.5 ug/mL
Enterococcus [23] = assay: In vitro minimum inhibitory concentration against Enterococcus species; Range is 0.5-128 ug/mL

CCCCCC1OC[C@H]2O[C@H](O[C@H]3[C@H](O)[C@H](O)[C@@H](Oc4ccc(C[C@H]5NC(=O)C([C@@H](C)c6ccccc6)NC(=O)CNC(=O)[C@H](CO)NC(=O)[C@@H]([C@@H](O)[C@@H]6CN=C(N)N6[C@H]6O[C@H](CO)[C@@H](O)[C@H](O)[C@@H]6O)NC(=O)[C@H]([C@@H](O)[C@@H]6CN=C(N)N6)NC5=O)cc4)O[C@@H]3CO)[C@@H](O)[C@@H](O)[C@@H]2O1 (stereo not given in full)
MIC (Staphylococcus [1]): ≤ 1 µg/mL | MIC (Enterococcus [2]): 2 µg/mL (≈ 1.45 µM) | MIC (Streptococcus [3]): ≤ 0.5 µg/mL

C[C@@H](c1ccccc1)C1NC(=O)CNC(=O)[C@H](CO)NC(=O)[C@@H]([C@@H](O)[C@@H]2CN=C(N)N2[C@H]2O[C@H](CO)[C@@H](O)[C@H](O)[C@@H]2O)NC(=O)[C@H]([C@@H](O)[C@@H]2CN=C(N)N2)NC(=O)[C@@H](Cc2ccc(O[C@H]3O[C@H](CO)[C@@H](O[C@H]4O[C@@H]5COC(Cc6ccccc6)O[C@H]5[C@H](O)[C@@H]4O)[C@H](O)[C@@H]3O)cc2)NC1=O (stereo not given in full)
MIC (Enterococcus [4]): 2 µg/mL (≈ 1.43 µM) | ED50 (Enterococcus faecalis): 1.04 mg/kg | MIC (Staphylococcus [5]): 2 µg/mL (≈ 1.43 µM) | MIC (Streptococcus [6]): ≤ 0.25 µg/mL | ED50 (Staphylococcus aureus): 0.23 mg/kg

C[C@@H](c1ccccc1)C1NC(=O)CNC(=O)[C@H](CO)NC(=O)[C@@H]([C@@H](O)[C@@H]2CN=C(N)N2[C@H]2O[C@H](CO)[C@@H](O)[C@H](O)[C@@H]2O)NC(=O)[C@H]([C@@H](O)[C@@H]2CN=C(N)N2)NC(=O)[C@@H](Cc2ccc(O[C@H]3O[C@H](CO)[C@@H](O[C@H]4O[C@@H]5COC6(O[C@H]5[C@H](O)[C@@H]4O)C4CC5CC(C4)CC6C5)[C@H](O)[C@@H]3O)cc2)NC1=O (stereo not given in full)
ED50 (Enterococcus faecalis): 1.8 mg/kg | MIC (Streptococcus [3]): ≤ 0.06 µg/mL | MIC (Enterococcus [7]): 1 µg/mL (≈ 0.701 µM) | MIC (Staphylococcus [8]): 1 µg/mL (≈ 0.701 µM) | ED50 (Staphylococcus aureus): 0.04 mg/kg

NC1=NC[C@@H]([C@H](O)[C@@H]2NC(=O)[C@@H](Cc3ccc(O[C@H]4O[C@H](CO)[C@@H](O[C@H]5O[C@@H]6COC7(O[C@H]6[C@H](O)[C@@H]5O)C5CC6CC(C5)CC7C6)[C@H](O)[C@@H]4O)cc3)NC(=O)C(CC3CCCCC3)NC(=O)CNC(=O)[C@H](CO)NC(=O)[C@@H]([C@@H](O)[C@@H]3CN=C(N)N3[C@H]3O[C@H](CO)[C@@H](O)[C@H](O)[C@@H]3O)NC2=O)N1 (stereo not given in full)
MIC (Staphylococcus [9]): ≤ 0.12 µg/mL | ED50 (Enterococcus faecalis): 0.39 mg/kg | MIC (Streptococcus [3]): ≤ 0.06 µg/mL | MIC (Streptococcus [10]): ≤ 0.12 µg/mL | MIC (Enterococcus [11]): 0.25 µg/mL (≈ 0.176 µM) | MIC (Staphylococcus [8]): 1 µg/mL (≈ 0.704 µM) | ED50 (Staphylococcus aureus): 0.08 mg/kg | MIC (Enterococcus [12]): 2 µg/mL (≈ 1.41 µM)

NC1=NC[C@@H]([C@H](O)[C@@H]2NC(=O)[C@@H](Cc3ccc(O[C@H]4O[C@H](CO)[C@@H](O[C@H]5O[C@@H]6COC(c7ccccc7)O[C@H]6[C@H](O)[C@@H]5O)[C@H](O)[C@@H]4O)cc3)NC(=O)C(CC3CCCCC3)NC(=O)CNC(=O)[C@H](CO)NC(=O)[C@@H]([C@@H](O)[C@@H]3CN=C(N)N3[C@H]3O[C@H](CO)[C@@H](O)[C@H](O)[C@@H]3O)NC2=O)N1 (stereo not given in full)
MIC (Streptococcus [3]): ≤ 0.12 µg/mL | MIC (Enterococcus [13]): 4 µg/mL (≈ 2.91 µM) | MIC (Staphylococcus [14]): 2 µg/mL (≈ 1.45 µM)

C[C@@H](c1ccccc1)C1NC(=O)CNC(=O)[C@H](CO)NC(=O)[C@@H]([C@@H](O)[C@@H]2CN=C(N)N2[C@H]2O[C@H](CO)[C@@H](O)[C@H](O)[C@@H]2O)NC(=O)[C@H]([C@@H](O)[C@@H]2CN=C(N)N2)NC(=O)[C@@H](Cc2ccc(O[C@H]3O[C@H](CO)[C@@H](O[C@H]4O[C@@H]5COC(c6ccccc6)O[C@H]5[C@H](O)[C@@H]4O)[C@H](O)[C@@H]3O)cc2)NC1=O (stereo not given in full)
ED50 (Enterococcus faecalis): 0.39 mg/kg | MIC (Enterococcus [13]): 4 µg/mL (≈ 2.89 µM) | MIC (Staphylococcus [14]): 2 µg/mL (≈ 1.45 µM) | ED50 (Staphylococcus aureus): 0.19 mg/kg | MIC (Streptococcus [15]): ≤ 0.25 µg/mL

C[C@@H](c1ccccc1)C1NC(=O)CNC(=O)[C@H](CO)NC(=O)[C@@H]([C@@H](O)[C@@H]2CN=C(N)N2[C@H]2O[C@H](CO)[C@@H](O)[C@H](O)[C@@H]2O)NC(=O)[C@H]([C@@H](O)[C@@H]2CN=C(N)N2)NC(=O)[C@@H](Cc2ccc(O[C@H]3O[C@H](CO)[C@@H](O[C@H]4O[C@H](CO)[C@@H](O)[C@H](O)[C@@H]4O)[C@H](O)[C@@H]3O)cc2)NC1=O (stereo not given in full)
MIC (Streptococcus [3]): > 32 µg/mL | MIC (Staphylococcus [5]): 128 µg/mL (≈ 98.8 µM) | ED50 (Staphylococcus aureus): 20 mg/kg | MIC (Enterococcus [16]): > 128 µg/mL

C[C@@H](c1ccccc1)C1NC(=O)CNC(=O)[C@H](CO)NC(=O)[C@@H]([C@@H](O)[C@@H]2CN=C(N)N2[C@H]2O[C@H](CO)[C@@H](O)[C@H](O)[C@@H]2O)NC(=O)[C@H]([C@@H](O)[C@@H]2CN=C(N)N2)NC(=O)[C@@H](Cc2ccc(O[C@H]3O[C@H](CO)[C@@H](O[C@H]4O[C@@H]5COC6(CCCCC6)O[C@H]5[C@H](O)[C@@H]4O)[C@H](O)[C@@H]3O)cc2)NC1=O (stereo not given in full)
MIC (Staphylococcus [17]): 4 µg/mL (≈ 2.91 µM) | MIC (Streptococcus [18]): 1 µg/mL (≈ 0.727 µM) | MIC (Enterococcus [19]): 8 µg/mL (≈ 5.82 µM)

C[C@@H](c1ccccc1)C1NC(=O)CNC(=O)[C@H](CO)NC(=O)[C@@H]([C@@H](O)[C@@H]2CN=C(N)N2[C@H]2O[C@H](CO)[C@@H](O)[C@H](O)[C@@H]2O)NC(=O)[C@H]([C@@H](O)[C@@H]2CN=C(N)N2)NC(=O)[C@@H](Cc2ccc(O[C@H]3O[C@H](CO)[C@@H](O[C@H]4O[C@@H]5COC6(O[C@H]5[C@H](O)[C@@H]4O)C4CCCC6CCC4)[C@H](O)[C@@H]3O)cc2)NC1=O (stereo not given in full)
MIC (Staphylococcus [17]): 4 µg/mL (≈ 2.83 µM) | MIC (Enterococcus [19]): 8 µg/mL (≈ 5.65 µM) | MIC (Streptococcus [3]): ≤ 0.06 µg/mL

C[C@@H](c1ccccc1)C1NC(=O)CNC(=O)[C@H](CO)NC(=O)[C@@H]([C@@H](O)[C@@H]2CN=C(N)N2[C@H]2O[C@H](CO)[C@@H](O)[C@H](O)[C@@H]2O)NC(=O)[C@H]([C@@H](O)[C@@H]2CN=C(N)N2)NC(=O)[C@@H](Cc2ccc(O[C@H]3O[C@H](CO)[C@@H](O[C@H]4O[C@@H]5COC(C6CCCCC6)O[C@H]5[C@H](O)[C@@H]4O)[C@H](O)[C@@H]3O)cc2)NC1=O (stereo not given in full)
ED50 (Enterococcus faecalis): 0.19 mg/kg | MIC (Streptococcus [3]): ≤ 0.12 µg/mL | MIC (Staphylococcus [5]): 1 µg/mL (≈ 0.72 µM) | ED50 (Staphylococcus aureus): 0.07 mg/kg | MIC (Enterococcus [12]): 2 µg/mL (≈ 1.44 µM)

NC1=NC[C@@H]([C@H](O)[C@@H]2NC(=O)[C@@H](Cc3ccc(O[C@H]4O[C@H](CO)[C@@H](O[C@H]5O[C@@H]6COC(Cc7ccccc7)O[C@H]6[C@H](O)[C@@H]5O)[C@H](O)[C@@H]4O)cc3)NC(=O)C(CC3CCCCC3)NC(=O)CNC(=O)[C@H](CO)NC(=O)[C@@H]([C@@H](O)[C@@H]3CN=C(N)N3[C@H]3O[C@H](CO)[C@@H](O)[C@H](O)[C@@H]3O)NC2=O)N1 (stereo not given in full)
MIC (Staphylococcus [20]): 2 µg/mL (≈ 1.44 µM) | MIC (Enterococcus [21]): 4 µg/mL (≈ 2.88 µM) | MIC (Streptococcus [10]): ≤ 0.12 µg/mL

C[C@@H](c1ccccc1)C1NC(=O)CNC(=O)[C@H](CO)NC(=O)[C@@H]([C@@H](O)[C@@H]2CN=C(N)N2[C@H]2O[C@H](CO)[C@@H](O)[C@H](O)[C@@H]2O)NC(=O)[C@H]([C@@H](O)[C@@H]2CN=C(N)N2)NC(=O)[C@@H](Cc2ccc(O[C@H]3O[C@H](CO)[C@@H](O[C@H]4O[C@@H]5COC(CC6CCCCC6)O[C@H]5[C@H](O)[C@@H]4O)[C@H](O)[C@@H]3O)cc2)NC1=O (stereo not given in full)
MIC (Staphylococcus [20]): 2 µg/mL (≈ 1.43 µM) | MIC (Enterococcus [13]): 4 µg/mL (≈ 2.85 µM) | MIC (Streptococcus [10]): ≤ 0.12 µg/mL

CN[C@H](CC(C)C)C(=O)N[C@H]1C(=O)N[C@@H](CC(N)=O)C(=O)N[C@H]2C(=O)N[C@H]3C(=O)N[C@H](C(=O)N[C@H](C(=O)O)c4cc(O)cc(O)c4-c4cc3ccc4O)[C@H](O)c3ccc(c(Cl)c3)Oc3cc2cc(c3O[C@@H]2O[C@H](CO)[C@@H](O)[C@H](O)[C@H]2O[C@H]2C[C@](C)(N)[C@H](O)[C@H](C)O2)Oc2ccc(cc2Cl)[C@H]1O [VANCOMYCIN]
ED50 (Enterococcus faecalis): > 32 mg/kg | MIC (Streptococcus [22]): ≤ 0.5 µg/mL | MIC (Enterococcus [23]): 128 µg/mL (≈ 88.3 µM) | MIC (Staphylococcus [14]): < 2 µg/mL | ED50 (Staphylococcus aureus): 1 mg/kg
